Data published in ChEMBL document CHEMBL3580569, “N-Substituted Quinolinonyl Diketo Acid Derivatives as HIV Integrase Strand Transfer Inhibitors and Their Activity against RNase H Function of Reverse Transcriptase” (J Med Chem, 2015).

Columns and labels:
[1] = system: Human immunodeficiency virus 1; assay: Antiviral activity against HIV-1 3B infected in human HeLa-CD4-LTR-beta-gal cells assessed as inhibition of viral replication by SpectraMax GEMINI-XS plate reader analysis; assay type: functional, organism-based; conditions: Human immunodeficiency virus 1, 3B
Outline: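 HeLa-CD4-LTR-β-gal cells kept in DMEM, 10% serum, 0.5 mg/mL G418; seeded 10000 cells/well the day before. Drug 3-fold serially diluted over six points on cells (top 50 μM), then fresh medium or concentrated HIV-1(IIIB) supernatant added.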

[2] = target: T1, Human immunodeficiency virus type 1 integrase (Human immunodeficiency virus 1, UniProt Q7ZJM1)
[3] = target: T1, Human immunodeficiency virus type 1 integrase; remark: listed apart in the source
[4] = target: Human immunodeficiency virus type 1 reverse transcriptase (Human immunodeficiency virus 1, UniProt Q72547); assay: Inhibition of RNase H function of HIV1 reverse transcriptase using DNA/RNA hybrid as substrate by fluorescence spectrometer analysis
[5] = target: Human immunodeficiency virus type 1 reverse transcriptase (Human immunodeficiency virus 1) (UniProt Q72547); assay: Inhibition of RNase H function of HIV1 reverse transcriptase using DNA/RNA hybrid as substrate at 10 uM by fluorescence spectrometer analysis
Outline: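 RNase H activity of HIV-1 RT was measured with an RNA/DNA hybrid substrate at 250 nM final, with 150–800 ng RT, in 50 mM Tris-HCl pH 8.0, 60 mM KCl, 10 mM MgCl2 and 1% DMSO, against DMSO-only wells. Fluorescence (ex 485/em 520 nm) was read each minute over 10 min at 37 °C. Percent inhibition at 10 μM = 100(v0−vi)/v0 from initial rates, run in triplicate.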

[6] = Selectivity index, ratio of CC50 for human HeLa-CD4-LTR-beta-gal cells to EC50 for HIV-1 3B infected in human HeLa-CD4-LTR-beta-gal cells; assay type: toxicity; conditions: read-out: Ratio CC50/EC50
[7] = system: HeLa; assay: Cytotoxicity against human HeLa-CD4-LTR-beta-gal cells after 24 hrs by ATPlite reagent based luminescence analysis; assay type: cell-based

T1 sequence (Q7ZJM1 whole entry): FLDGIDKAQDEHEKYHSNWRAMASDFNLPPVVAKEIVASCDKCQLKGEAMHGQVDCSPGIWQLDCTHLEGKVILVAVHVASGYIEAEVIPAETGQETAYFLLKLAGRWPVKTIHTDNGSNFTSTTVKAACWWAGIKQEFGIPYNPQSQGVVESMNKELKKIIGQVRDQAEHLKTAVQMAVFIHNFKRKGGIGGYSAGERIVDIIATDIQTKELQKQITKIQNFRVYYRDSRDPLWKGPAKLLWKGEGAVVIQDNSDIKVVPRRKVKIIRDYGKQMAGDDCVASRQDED

O=C(O)/C(O)=C/C(=O)c1cn(Cc2ccc(O)cc2)c2ccccc2c1=O
EC50 [1]: > 50 µM | IC50 [2]: 0.45 µM | IC50 [3]: > 37 µM | IC50 [4]: 9.5 µM

COc1ccc(Cn2cc(C(=O)/C=C(\O)C(=O)O)c(=O)c3ccccc32)cc1
EC50 [1]: > 50 µM | IC50 [2]: 0.51 µM | IC50 [3]: 28 µM | inhibition [5]: 45.8% | IC50 [4]: > 50 µM

O=C(O)/C(O)=C/C(=O)c1cn(Cc2cccc(Cl)c2F)c2ccccc2c1=O
EC50 [1]: 23.4 µM | IC50 [2]: 0.018 µM | IC50 [3]: 1.75 µM | selectivity ratio [6]: > 2.1 | inhibition [5]: 12% | CC50 [7]: > 50 µM

O=C(O)/C(O)=C/C(=O)c1cn(Cc2ccc(Cl)cc2Cl)c2ccccc2c1=O
EC50 [1]: > 50 µM | IC50 [2]: 2.3 µM | IC50 [4]: 44.7 µM

CCOC(=O)/C(O)=C/C(=O)c1cn(Cc2cccc(Cl)c2F)c2ccccc2c1=O
EC50 [1]: 10 µM | IC50 [2]: 1.08 µM | IC50 [3]: 1.08 µM | selectivity ratio [6]: > 5 | inhibition [5]: 21% | CC50 [7]: > 50 µM

CCOC(=O)/C(O)=C/C(=O)c1cn(Cc2c(F)cccc2F)c2ccccc2c1=O
EC50 [1]: < 0.2 µM | IC50 [2]: 0.25 µM | IC50 [3]: > 12.3 µM | selectivity ratio [6]: > 250 | inhibition [5]: 4.1% | CC50 [7]: > 50 µM

O=C(O)/C(O)=C/C(=O)c1cn(Cc2ccccc2)c2ccccc2c1=O
EC50 [1]: 15.5 µM | IC50 [2]: 0.034 µM | IC50 [3]: 4 µM | inhibition [5]: 9.6% | CC50 [7]: > 50 µM

COc1cccc(Cn2cc(C(=O)/C=C(\O)C(=O)O)c(=O)c3ccccc32)c1 [RDS-2161]
EC50 [1]: > 50 µM | IC50 [2]: 0.14 µM | IC50 [3]: > 4.1 µM | inhibition [5]: 1.9%

CCOC(=O)/C(O)=C/C(=O)c1cn(Cc2ccc([N+](=O)[O-])cc2)c2ccccc2c1=O
EC50 [1]: > 50 µM | IC50 [2]: > 37 µM | IC50 [3]: > 37 µM | inhibition [5]: 31.9%

O=C(O)/C(O)=C/C(=O)c1cn(Cc2ccc(F)c(Cl)c2)c2ccccc2c1=O
EC50 [1]: > 50 µM | IC50 [2]: 0.19 µM | IC50 [3]: 21 µM | inhibition [5]: 25%

CCOC(=O)/C(O)=C/C(=O)c1cn(Cc2ccc(F)cc2F)c2ccccc2c1=O
EC50 [1]: 0.58 µM | IC50 [2]: 2.2 µM | selectivity ratio [6]: > 86.2 | inhibition [5]: 3% | CC50 [7]: > 50 µM

CCOC(=O)/C(O)=C/C(=O)c1cn(Cc2cc(F)cc(F)c2)c2ccccc2c1=O
EC50 [1]: 32.4 µM | IC50 [2]: 11 µM | selectivity ratio [6]: > 1.5 | inhibition [5]: 24% | CC50 [7]: > 50 µM

O=C(O)/C(O)=C/C(=O)c1cn(Cc2ccc([N+](=O)[O-])cc2)c2ccccc2c1=O
EC50 [1]: > 50 µM | IC50 [2]: 0.64 µM | IC50 [3]: 27 µM | IC50 [4]: 47 µM

O=C(O)/C(O)=C/C(=O)c1cn(Cc2ccc(F)c(Cl)c2)c2c(Cl)cccc2c1=O
EC50 [1]: 50 µM | IC50 [2]: 0.096 µM | IC50 [3]: 9.8 µM | inhibition [5]: 16%

O=C(O)/C(O)=C/C(=O)c1cn(Cc2ccc(F)cc2)c2cc(Cl)c(Cl)cc2c1=O
IC50 [3]: > 50 µM

CCOC(=O)/C(O)=C/C(=O)c1cn(Cc2ccc3ccccc3n2)c2ccccc2c1=O
EC50 [1]: > 50 µM | IC50 [2]: 3.5 µM | IC50 [3]: > 1000 µM | inhibition [5]: 4.4%

CCOC(=O)/C(O)=C/C(=O)c1cn(Cc2ccncc2)c2ccccc2c1=O
EC50 [1]: > 50 µM | IC50 [2]: 14 µM | IC50 [3]: > 333 µM | inhibition [5]: -5.6%

CCOC(=O)/C(O)=C/C(=O)c1cn(Cc2cccc(F)c2)c2ccccc2c1=O [RDS-1624]
EC50 [1]: 1.7 µM | IC50 [2]: 4.9 µM | IC50 [3]: > 12.3 µM | selectivity ratio [6]: > 29.4 | inhibition [5]: -9.4% | CC50 [7]: > 50 µM

COc1cc2c(cc1Cc1cccc(Cl)c1F)c(=O)c(C(=O)O)cn2[C@H](CO)C(C)C
EC50 [1]: 0.0142 µM | CC50 [7]: > 50 µM

CCOC(=O)/C(O)=C/C(=O)c1cn(Cc2ccc(Cl)cc2Cl)c2ccccc2c1=O
EC50 [1]: > 50 µM | IC50 [2]: > 111 µM | inhibition [5]: 51% | IC50 [4]: > 50 µM

CCOC(=O)/C(O)=C/C(=O)c1cn(Cc2ccc(F)c(Cl)c2)c2ccccc2c1=O
EC50 [1]: 17.4 µM | IC50 [2]: 3.1 µM | IC50 [3]: 266 µM | selectivity ratio [6]: > 2.9 | inhibition [5]: 18% | CC50 [7]: > 50 µM

O=C(O)/C(O)=C/C(=O)c1cn(Cc2ccncc2)c2ccccc2c1=O
EC50 [1]: > 50 µM | IC50 [2]: 16 µM | IC50 [3]: > 1000 µM | inhibition [5]: -2.6%

CCOC(=O)/C(O)=C/C(=O)c1cn(Cc2cccc(OC)c2)c2ccccc2c1=O
EC50 [1]: 8.5 µM | IC50 [2]: 16 µM | IC50 [3]: > 333 µM | selectivity ratio [6]: 5.2 | inhibition [5]: 4.9% | CC50 [7]: 44 µM

CCOC(=O)/C(O)=C/C(=O)c1cn(Cc2ccc(Cl)cc2)c2ccccc2c1=O
EC50 [1]: > 50 µM | IC50 [2]: > 37 µM | IC50 [3]: > 37 µM | inhibition [5]: 16.1%

O=C(O)/C(O)=C/C(=O)c1cn(Cc2cccc(F)c2)c2ccccc2c1=O
EC50 [1]: 28.2 µM | IC50 [2]: 0.015 µM | IC50 [3]: 4.6 µM | selectivity ratio [6]: > 1.8 | inhibition [5]: 2.4% | CC50 [7]: > 50 µM

O=C(O)/C(O)=C/C(=O)c1cn(Cc2ccc3ccccc3c2)c2ccccc2c1=O
EC50 [1]: 4.8 µM | IC50 [2]: < 0.45 µM | IC50 [3]: 18 µM | selectivity ratio [6]: > 10.4 | inhibition [5]: 40.7% | CC50 [7]: > 50 µM

Cc1nnc(C(=O)NC(C)(C)c2nc(C(=O)NCc3ccc(F)cc3)c(O)c(=O)n2C)o1
CC50 [7]: > 50 µM

CCOC(=O)/C(O)=C/C(=O)c1cn(Cc2ccccc2)c2ccccc2c1=O
EC50 [1]: 1 µM | IC50 [2]: 0.7 µM | IC50 [3]: > 1000 µM | selectivity ratio [6]: > 50 | inhibition [5]: -3.3% | CC50 [7]: > 50 µM

CCOC(=O)/C(O)=C/C(=O)c1cn(Cc2ccccc2F)c2cc(Cl)ccc2c1=O
EC50 [1]: 11 µM | selectivity ratio [6]: > 4.5 | inhibition [5]: 2.8% | CC50 [7]: > 50 µM

O=C(O)/C(O)=C/C(=O)c1cn(Cc2cc(F)cc(F)c2)c2ccccc2c1=O
EC50 [1]: > 50 µM | IC50 [2]: 0.22 µM | inhibition [5]: 30% | IC50 [4]: > 50 µM

O=C(O)/C(O)=C/C(=O)c1cn(CCCCc2ccccc2)c2ccccc2c1=O
EC50 [1]: > 50 µM | IC50 [2]: < 0.45 µM | IC50 [3]: > 333 µM | inhibition [5]: 33%

CCOC(=O)/C(O)=C/C(=O)c1cn(Cc2ccc(O)cc2)c2ccccc2c1=O
EC50 [1]: 30.9 µM | IC50 [2]: 1.4 µM | IC50 [3]: > 333 µM | selectivity ratio [6]: > 1.6 | inhibition [5]: 26% | CC50 [7]: > 50 µM

Cc1cc(C)cc(Cn2cc(C(=O)/C=C(\O)C(=O)O)c(=O)c3ccccc32)c1
EC50 [1]: > 50 µM | IC50 [2]: 0.05 µM | IC50 [4]: 37.8 µM

CCOC(=O)/C(O)=C/C(=O)c1cn(CCCCc2ccccc2)c2ccccc2c1=O
EC50 [1]: > 50 µM | IC50 [2]: 120 µM | IC50 [3]: > 333 µM | inhibition [5]: 19.4%

CCOC(=O)/C(O)=C/C(=O)c1cn(Cc2ccccc2F)c2ccccc2c1=O
EC50 [1]: 1.5 µM | IC50 [2]: 0.28 µM | IC50 [3]: 125 µM | selectivity ratio [6]: > 33.4 | inhibition [5]: 2.8% | CC50 [7]: > 50 µM

CCOC(=O)/C(O)=C/C(=O)c1cn(Cc2ccc(OC)cc2)c2ccccc2c1=O
EC50 [1]: > 50 µM | IC50 [2]: > 37 µM | IC50 [3]: > 37 µM | inhibition [5]: 10%

CCOC(=O)/C(O)=C/C(=O)c1cn(Cc2ccccc2OC)c2ccccc2c1=O [20, RDS-2163]
EC50 [1]: 2.6 µM | IC50 [2]: 1.4 µM | IC50 [3]: > 333 µM | selectivity ratio [6]: > 19.2 | inhibition [5]: 11.4% | CC50 [7]: > 50 µM

CCOC(=O)/C(O)=C/C(=O)c1cn(Cc2cc(C)cc(C)c2)c2ccccc2c1=O
EC50 [1]: > 50 µM | IC50 [2]: 1.3 µM | inhibition [5]: 21%

CCOC(=O)/C(O)=C/C(=O)c1cn(Cc2ccc(F)c(Cl)c2)c2c(Cl)cccc2c1=O
EC50 [1]: > 50 µM | IC50 [2]: 25.1 µM | IC50 [3]: > 333 µM | inhibition [5]: 24%

CCOC(=O)/C(O)=C/C(=O)c1cn(Cc2ccc(F)c(F)c2)c2ccccc2c1=O
EC50 [1]: 9.8 µM | IC50 [2]: 5.5 µM | selectivity ratio [6]: > 5.1 | inhibition [5]: 24% | CC50 [7]: > 50 µM

O=C(O)/C(O)=C/C(=O)c1cn(Cc2ccc3ccccc3n2)c2ccccc2c1=O
EC50 [1]: > 50 µM | IC50 [2]: 0.4 µM | IC50 [3]: 70 µM | inhibition [5]: 16.4%

CCOC(=O)/C(O)=C/C(=O)c1cn(Cc2cc(F)ccc2F)c2ccccc2c1=O
EC50 [1]: > 50 µM | IC50 [2]: 3.7 µM | inhibition [5]: 30%

CCOC(=O)/C(O)=C/C(=O)c1cn(Cc2ccc3ccccc3c2)c2ccccc2c1=O
EC50 [1]: > 50 µM | IC50 [2]: 32 µM | IC50 [3]: > 333 µM | inhibition [5]: 29.7%

O=C(O)/C(O)=C/C(=O)c1cn(Cc2c(Cl)cccc2Cl)c2ccccc2c1=O
EC50 [1]: > 50 µM | IC50 [2]: 0.27 µM | inhibition [5]: 86.3% | IC50 [4]: 10 µM

O=C(O)/C(O)=C/C(=O)c1cn(Cc2cc(F)ccc2F)c2ccccc2c1=O
EC50 [1]: > 50 µM | IC50 [2]: 3.2 µM | inhibition [5]: 37% | IC50 [4]: > 50 µM

CCOC(=O)/C(O)=C/C(=O)c1cn(Cc2ccc(C)cc2C)c2ccccc2c1=O
EC50 [1]: > 50 µM | IC50 [2]: > 111 µM | inhibition [5]: 33% | IC50 [4]: > 50 µM

Cc1ccc(Cn2cc(C(=O)/C=C(\O)C(=O)O)c(=O)c3ccccc32)c(C)c1
EC50 [1]: > 50 µM | IC50 [2]: 7 µM | IC50 [4]: 19.6 µM
